From ChEMBL document CHEMBL1909613, “Synthesis and biological activity of new bispyridinium salts of 4,4'-bispyridyl-5,5'-perfluoroalkyl-2,2'-bisoxazoles” (Eur J Med Chem, 2011) come the findings set out here.

In one experiment the test system is HT-29. Description: Cytotoxicity against human HT-29 cells after 72 hrs by MTT assay. It is filed as functional, cell-based. Put shortly:
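HT-29 cells grown in DMEM with 10% FBS at 37 °C, 95% humidity, 5% CO2. Seeded and held 24 h, then exposed to increasing concentrations in fresh medium for 72 h, quadruplicate wells per concentration. Viability by MTT absorbance at 595 nm. IC50 from a plot of log OD versus log drug concentration.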
A general note: Formazan colour is commonly taken as a measure of viable cells.

The next experiment deals with Choline kinase alpha (Homo sapiens, UniProt P35790). Description: Inhibition of recombinant human Choline kinase alpha using [methyl-14C]choline chloride as substrate after 30 mins by autoradiography. Put shortly: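 Extracts from cells expressing recombinant human ChoK were incubated 30 min at 37 °C in 100 mM Tris pH 8, 10 mM MgCl2, 10 mM ATP and [methyl-14C]choline chloride. Reaction stopped on ice with 500 mM EDTA. Choline and phosphocholine were separated by silica TLC (0.9% NaCl:methanol:ammonium hydroxide 50:70:5) and quantified by electronic autoradiography. IC50 came from a Hill-equation least-squares fit of PCho/(PCho+Cho) versus inhibitor concentration.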

Where only a bound is given, the exact number is not on record here.

Choline kinase alpha, sequence (P35790 whole entry): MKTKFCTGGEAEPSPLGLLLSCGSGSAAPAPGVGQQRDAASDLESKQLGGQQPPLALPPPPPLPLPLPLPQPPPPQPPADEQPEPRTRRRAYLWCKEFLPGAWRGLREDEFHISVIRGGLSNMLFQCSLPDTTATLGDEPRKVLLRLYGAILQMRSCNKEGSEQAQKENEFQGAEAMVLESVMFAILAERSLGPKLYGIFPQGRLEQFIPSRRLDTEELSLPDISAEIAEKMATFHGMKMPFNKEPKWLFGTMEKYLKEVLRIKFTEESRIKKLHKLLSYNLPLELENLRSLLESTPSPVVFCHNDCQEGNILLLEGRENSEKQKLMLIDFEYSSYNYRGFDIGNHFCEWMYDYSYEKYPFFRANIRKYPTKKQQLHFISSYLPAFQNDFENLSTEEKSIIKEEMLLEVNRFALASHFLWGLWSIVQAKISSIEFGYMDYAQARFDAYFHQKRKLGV

For `OCC[n+]1ccc(-c2nc(-c3ccc(-c4ccc(-c5nc(-c6cc[n+](CCO)cc6)c(C(F)(F)C(F)(F)F)o5)cc4)cc3)oc2C(F)(F)C(F)(F)F)cc1`, the IC50 – broadly, the concentration at which inhibition is half-maximal – turned out to be 0.84 µM in the experiment on HT-29 (Homo sapiens, HT-29, 72 h) and 9.65 µM on Choline kinase alpha.

Turning to `OCC[n+]1ccc(-c2nc(-c3ccc(-c4ccc(-c5nc(-c6cc[n+](CCO)cc6)c(C(F)(F)F)o5)cc4)cc3)oc2C(F)(F)F)cc1` [listing 1 of 2 here], the IC50 is 1.5 µM with HT-29 (Homo sapiens, HT-29, 72 h) and 23.8 µM at Choline kinase alpha.

In the case of `OCC[n+]1ccc(-c2nc(-c3ccc(-c4ccc(-c5nc(-c6cc[n+](CCO)cc6)c(C(F)(F)F)o5)cc4)cc3)oc2C(F)(F)F)cc1` [listing 2 of 2 here], the IC50 is 1.85 µM in the experiment on HT-29 (ht-29) and over 20 µM on Choline kinase alpha.

On to `OCC[n+]1ccc(-c2nc(-c3ccc(-c4ccc(-c5nc(-c6cc[n+](CCO)cc6)c(C(F)(F)C(F)(F)C(F)(F)F)o5)cc4)cc3)oc2C(F)(F)C(F)(F)C(F)(F)F)cc1`, for which the IC50 in the experiment with HT-29 (Homo sapiens, HT-29, 72 h) turned out to be 2.26 µM; at Choline kinase alpha it was 17.3 µM.

In the case of `CN(C)C(=O)C[n+]1ccc(-c2nc(-c3ccc(-c4ccc(-c5nc(-c6cc[n+](CC(=O)N(C)C)cc6)c(C(F)(F)C(F)(F)C(F)(F)F)o5)cc4)cc3)oc2C(F)(F)C(F)(F)C(F)(F)F)cc1`, the IC50 amounted to 2.5 µM with HT-29 (Homo sapiens, HT-29, 72 h) and 4.25 µM on Choline kinase alpha.

As for `CN(C)C(=O)C[n+]1ccc(-c2nc(-c3ccc(-c4ccc(-c5nc(-c6cc[n+](CC(=O)N(C)C)cc6)c(C(F)(F)F)o5)cc4)cc3)oc2C(F)(F)F)cc1`, the IC50 was found to be 4 µM with HT-29 (Homo sapiens, HT-29, 72 h) and 0.3 µM at Choline kinase alpha.

As for `CN(C)C(=O)C[n+]1ccc(-c2nc(-c3ccc(-c4ccc(-c5nc(-c6cc[n+](CC(=O)N(C)C)cc6)c(C(F)(F)C(F)(F)F)o5)cc4)cc3)oc2C(F)(F)C(F)(F)F)cc1`, the half-inhibitory concentration (IC50) was 5.5 µM with HT-29 (ht-29) and 2 µM at Choline kinase alpha.

Take `OCC[n+]1ccc(-c2nc(-c3ccc(C(c4ccc(-c5nc(-c6cc[n+](CCO)cc6)c(C(F)(F)C(F)(F)F)o5)cc4)(C(F)(F)F)C(F)(F)F)cc3)oc2C(F)(F)C(F)(F)F)cc1` [listing 1 of 2 here]: the IC50 in the experiment with HT-29 (Homo sapiens, HT-29, 72 h) worked out at 6 µM; on Choline kinase alpha, 4.4 µM.

In the case of `OCC[n+]1ccc(-c2nc(-c3ccc(C(c4ccc(-c5nc(-c6cc[n+](CCO)cc6)c(C(F)(F)C(F)(F)C(F)(F)F)o5)cc4)(C(F)(F)F)C(F)(F)F)cc3)oc2C(F)(F)C(F)(F)C(F)(F)F)cc1`, the IC50 in the experiment with HT-29 (Homo sapiens, HT-29, 72 h) was determined as 6.35 µM; on Choline kinase alpha, 13.5 µM.

`OCC[n+]1ccc(-c2nc(-c3ccc(C(c4ccc(-c5nc(-c6cc[n+](CCO)cc6)c(C(F)(F)C(F)(F)F)o5)cc4)(C(F)(F)F)C(F)(F)F)cc3)oc2C(F)(F)C(F)(F)F)cc1` [listing 2 of 2 here]: the results for the IC50 in the experiment on HT-29 (ht-29) and at Choline kinase alpha were 7.7 µM and 4.2 µM, respectively.

In the case of `FC(F)(F)C(F)(F)c1oc(-c2ccc(C(c3ccc(-c4nc(-c5cc[n+](CCCl)cc5)c(C(F)(F)C(F)(F)F)o4)cc3)(C(F)(F)F)C(F)(F)F)cc2)nc1-c1cc[n+](CCCl)cc1`, the 50% inhibitory concentration (IC50) with HT-29 (Homo sapiens, HT-29, 72 h) stood at 9.3 µM; at Choline kinase alpha, 14.2 µM.

On to `FC(F)(F)c1oc(-c2ccc(C(c3ccc(-c4nc(-c5cc[n+](CCCl)cc5)c(C(F)(F)F)o4)cc3)(C(F)(F)F)C(F)(F)F)cc2)nc1-c1cc[n+](CCCl)cc1`, for which the half-maximal inhibitory concentration (IC50) in the experiment on HT-29 (Homo sapiens, HT-29, 72 h) was 13.8 µM; at Choline kinase alpha it was 12.5 µM.

`FC(F)(F)C(F)(F)C(F)(F)c1oc(-c2ccc(C(c3ccc(-c4nc(-c5cc[n+](CCCl)cc5)c(C(F)(F)C(F)(F)C(F)(F)F)o4)cc3)(C(F)(F)F)C(F)(F)F)cc2)nc1-c1cc[n+](CCCl)cc1`: the IC50 was found to be 15.5 µM in the experiment on HT-29 (Homo sapiens, HT-29, 72 h) and 11.6 µM at Choline kinase alpha.

`CN(C)C(=O)C[n+]1ccc(-c2nc(-c3ccc(C(c4ccc(-c5nc(-c6cc[n+](CC(=O)N(C)C)cc6)c(C(F)(F)F)o5)cc4)(C(F)(F)F)C(F)(F)F)cc3)oc2C(F)(F)F)cc1`: the IC50 in the experiment with HT-29 (Homo sapiens, HT-29, 72 h) is over 20 µM; at Choline kinase alpha it was 6.15 µM.

As for `CN(C)C(=O)C[n+]1ccc(-c2nc(-c3ccc(-c4nc(-c5cc[n+](CC(=O)N(C)C)cc5)c(C(F)(F)F)o4)cc3)oc2C(F)(F)F)cc1`, the IC50 in the experiment on HT-29 (Homo sapiens, HT-29, 72 h) is over 50 µM; at Choline kinase alpha it was 1.35 µM.

As for `CN(C)C(=O)C[n+]1ccc(-c2nc(-c3ccc(-c4nc(-c5cc[n+](CC(=O)N(C)C)cc5)c(C(F)(F)C(F)(F)F)o4)cc3)oc2C(F)(F)C(F)(F)F)cc1`, the IC50 in the experiment with HT-29 (Homo sapiens, HT-29, 72 h) is over 50 µM; on Choline kinase alpha, 15 µM.
